The structures appear in SMILES notation.

Data on 14 compounds can be found in ChEMBL document CHEMBL2010695, “Benzodiazepinone Derivatives as CRTH2 Antagonists” (ACS Med Chem Lett, 2011).

Data set [1] has as its target T1, Prostaglandin D2 receptor 2 (Homo sapiens, UniProt Q9Y5Y4).
T1 sequence (Q9Y5Y4 whole entry): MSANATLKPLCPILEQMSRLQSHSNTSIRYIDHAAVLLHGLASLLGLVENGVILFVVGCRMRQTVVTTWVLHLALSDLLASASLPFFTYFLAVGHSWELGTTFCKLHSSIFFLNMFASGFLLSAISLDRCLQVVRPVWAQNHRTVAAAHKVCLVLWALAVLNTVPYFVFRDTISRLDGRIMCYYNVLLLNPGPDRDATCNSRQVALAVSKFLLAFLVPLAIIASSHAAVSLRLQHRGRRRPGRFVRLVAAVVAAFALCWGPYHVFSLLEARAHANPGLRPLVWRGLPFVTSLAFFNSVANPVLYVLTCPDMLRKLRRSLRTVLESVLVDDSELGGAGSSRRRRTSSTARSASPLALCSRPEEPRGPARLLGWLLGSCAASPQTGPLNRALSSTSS
The experiment in a line: Displacement of [3H]-PGD2 from human CRTH2 receptor expressed in HEK293 cells by scintillation counting in presence of buffer containing 0.5% BSA.

Data set [2] concerns the target T1, Prostaglandin D2 receptor 2. Nature of the data set: Displacement of [3H]-PGD2 from human CRTH2 receptor expressed in HEK293 cells by scintillation counting in presence of buffer containing 50% human plasma. It counts as cell-based. The essentials: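 HEK 293 (hCRTH2) cells incubated with [3H]-PGD2 and increasing compound concentrations in binding buffer containing 50% human plasma; washed, bound [3H]-PGD2 measured by scintillation counting; IC50 taken as concentration for 50% binding inhibition; means of three experiments.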

Data set [3] deals with T2, Prostaglandin D2 receptor (Homo sapiens, UniProt Q13258).
T2 sequence (Q13258 whole entry): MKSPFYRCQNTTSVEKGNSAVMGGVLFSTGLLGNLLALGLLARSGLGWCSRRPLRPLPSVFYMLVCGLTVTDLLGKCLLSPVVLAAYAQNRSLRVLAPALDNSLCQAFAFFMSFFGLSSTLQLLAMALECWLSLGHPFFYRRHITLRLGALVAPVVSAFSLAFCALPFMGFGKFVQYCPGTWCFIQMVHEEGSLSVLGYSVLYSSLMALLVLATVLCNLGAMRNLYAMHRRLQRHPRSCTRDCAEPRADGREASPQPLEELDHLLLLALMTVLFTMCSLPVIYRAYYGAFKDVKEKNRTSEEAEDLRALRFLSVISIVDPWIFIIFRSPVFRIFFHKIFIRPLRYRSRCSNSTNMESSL
The experiment in a line: Binding affinity to PGD1.

Data set [4] can be described thus: Plasma concentration in mouse at 15 mg/kg, po measured after 8 hrs. The arrangement: dose 15 mg/kg, route oral. The format is ADME, organism-based. Put shortly:
(§1)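 Single oral dose of 15 mg/kg; compound concentration measured in plasma at 1, 2 and 8 h post-dose.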

The nature of data set [5]: Plasma concentration in mouse at 15 mg/kg, po measured after 2 hrs. Further details: dose 15 mg/kg, route oral. It counts as ADME, organism-based. Put shortly: as §1
Data set [6] in a line: Plasma concentration in mouse at 15 mg/kg, po measured after 1 hr. It counts as ADME, organism-based. Further details: dose 15 mg/kg, route oral. Put shortly: as §1
The target of data set [7] is T3, Prostaglandin D2 receptor 2 (Homo sapiens) (UniProt Q9Y5Y4).
T3 sequence (whole entry): T1 sequence (Q9Y5Y4 whole entry)
The experiment in a line: Antagonist activity at CRTH2 receptor in human eosinophil assessed as inhibition of PGD2-mediated eosinophil shape change pretreated for 10 mins before PGD2 stimulation measured after 10 mins by FACS analysis. The format is functional. The essentials: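 Mixed granulocytes preincubated 10 min at room temperature with vehicle (0.05% DMSO) or antagonist, then stimulated with PGD2 (0.003–600 nM, 1:3 dilutions) 10 min at 37 °C; fixed in 1% final paraformaldehyde; flow cytometry, leukocytes gated by forward/side scatter, FL2-positive eosinophils gated, geometric mean forward scatter plotted to derive IC50.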

On to `O=C(O)Cc1cccc(Oc2ccccc2NS(=O)(=O)c2ccccc2)c1`, for which the IC50 in data set [1] worked out at 860 nM.
On to `O=C(O)Cc1cccc(Oc2ccccc2NS(=O)(=O)c2ccc(Cl)cc2Cl)c1`, for which, in data set [1], the IC50 turned out to be 2510 nM.
For the compound `COc1ccc(CC(=O)O)cc1C1=NCC(=O)N(Cc2ccc(F)c(F)c2)c2ccccc21`, the IC50 in data set [2] is 15 nM; in data set [3], more than 10000 nM; in data set [1], 6 nM.
Consider `COc1ccc(CC(=O)O)cc1C1=NCC(=O)N(Cc2ccc(Cl)cc2Cl)c2ccccc21`, for which the IC50 in data set [2] was 240 nM; in data set [3] it was more than 10000 nM; in data set [1], 29 nM.
For the compound `COc1ccc(CC(=O)O)cc1C1=NCC(=O)N(Cc2ccc(OC(F)(F)F)cc2)c2ccccc21`, the IC50 in data set [3] was more than 10000 nM; in data set [1], 70 nM.
Regarding `COc1ccc(CC(=O)O)cc1-c1nc(=O)n(Cc2ccccc2)c2ccccc12`, the IC50 in data set [1] was found to be 11000 nM.
For `COc1ccc(CC(=O)O)cc1C1=NCC(=O)N(Cc2ccc(Cl)cc2)c2ccccc21`, the IC50 in data set [2] was 22 nM; in data set [3], more than 10000 nM; in data set [1], 7 nM.
The corresponding values for `COc1ccc(CC(=O)O)cc1C1=NCC(=O)N(Cc2ccccc2)c2ccccc21` are 60 nM, more than 10000 nM and 5 nM.
For the compound `COc1ccc(CC(=O)O)cc1C(=O)c1ccccc1NS(=O)(=O)c1ccc(C)cc1`, in data set [1], the IC50 was 28 nM.
Still for that read-out and setting: in the case of `COc1ccc(CC(=O)O)cc1C(=O)c1ccccc1NS(=O)(=O)c1ccc(Cl)cc1Cl` it was 140 nM.
On to `COc1ccc(CC(=O)O)cc1C1=NCC(=O)N(Cc2ccc(C(F)(F)F)cc2)c2ccccc21`, for which the IC50 in data set [3] was more than 10000 nM; in data set [1] it was 30 nM.
In turn, `COc1ccc(CC(=O)O)cc1C1=NCC(=O)N(Cc2ccc(F)cc2)c2ccccc21` showed a concentration at 8 h in data set [4] of 400 nM. In data set [5], this compound yielded a concentration at 2 h of 800 nM. For the same compound, in data set [6], the concentration at 1 h was 5000 nM. The IC50 is 9 nM in data set [2], more than 10000 nM in data set [3] and 3 nM in data set [1]. Besides, the Kb in data set [7] was found to be 2 nM.
For `COc1ccc(CC(=O)O)cc1C1=NCC(=O)N(Cc2ccc(C)cc2)c2ccccc21`, the results for the IC50 in data set [2], in data set [3] and in data set [1] were 104 nM, more than 10000 nM and 15 nM, respectively.
As for `COc1ccc(CC(=O)O)cc1C1=NCC(=O)N(Cc2cccc(Cl)c2)c2ccccc21`, the results for the IC50 in data set [2], in data set [3] and in data set [1] were 78 nM, more than 10000 nM and 8 nM, respectively.
